Measured values taken from ChEMBL document CHEMBL4834426, “Antimalarial Benzimidazole Derivatives Incorporating Phenolic Mannich Base Side Chains Inhibit Microtubule and Hemozoin Formation: Structure-Activity Relationship and In Vivo Oral Efficacy Studies” (J Med Chem, 2021).
pIC50: −log10 of the molar value.

Tests used:
[1] = Resistance index, ratio of IC50 for antimalarial activity against asexual blood stage multi drug-resistant Plasmodium falciparum K1 to IC50 for antimalarial activity against asexual blood stage drug-sensitive Plasmodium falciparum NF54; type: functional
Method in brief: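 Resistance index is IC₅₀(K1)/IC₅₀(NF54). Both IC₅₀s came from the [³H]-hypoxanthine incorporation assay, as means of ≥2 independent experiments.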

[2] = test system: Plasmodium falciparum; test: Antimalarial activity against asexual blood stage drug-sensitive Plasmodium falciparum NF54 infected in erythrocytes assessed as reduction in parasitemia incubated up to 72 hrs by [3H]hypoxanthine incorporation assay; type: functional, organism-based
Method in brief: (§1)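 [³H]-Hypoxanthine incorporation assay (modified) on asexual blood-stage P. falciparum in vitro. IC₅₀ values are means of ≥2 independent experiments.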

[3] = test system: Plasmodium falciparum; test: Antiplasmodial activity against […] Plasmodium falciparum NF54 late gametocytes transfected with GFP-Luc […] at 5 uM incubated for 48 hrs by microscopy based luciferase reporter gene assay relative to control; type: functional
Method in brief: (§2)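 NF54-Pfs16-GFP-Luc gametocytes, assays set up day 5 (early, stage II/III) or day 10 (late, stage IV/V). Culture at 2−3% gametocytemia, 1.5% hematocrit, 48 h drug exposure at 37 °C under 90% N₂/5% O₂/5% CO₂. Lysates mixed with luciferin; bioluminescence read with 10 s integration. Dual-point: one biological repeat in technical triplicate. Methylene blue (5 μM) reference.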

[4] = test system: Plasmodium falciparum; test: Antimalarial activity against asexual blood stage multi drug-resistant Plasmodium falciparum K1 infected in erythrocytes assessed as reduction in parasitemia incubated up to 72 hrs by [3H]hypoxanthine incorporation assay; type: functional, organism-based; method in brief: as §1
[5] = test system: Plasmodium falciparum; test: Antiplasmodial activity against […] Plasmodium falciparum NF54 early gametocytes transfected with GFP-Luc […] at 1 uM incubated for 48 hrs by microscopy based luciferase reporter gene assay relative to control; type: functional; method in brief: as §2
[6] = test system: Plasmodium falciparum; test: Antiplasmodial activity against […] Plasmodium falciparum NF54 early gametocytes transfected with GFP-Luc […] at 5 uM incubated for 48 hrs by microscopy based luciferase reporter gene assay relative to control; type: functional; method in brief: as §2
[7] = test system: Plasmodium falciparum; test: Antiplasmodial activity against […] Plasmodium falciparum NF54 late gametocytes transfected with GFP-Luc […] at 1 uM incubated for 48 hrs by microscopy based luciferase reporter gene assay relative to control; type: functional; method in brief: as §2
[8] = Selectivity index, ratio of IC50 for Cytotoxicity against CHO cells assessed as inhibition of cell viability by MTT assay to IC50 for antimalarial activity against asexual blood stage Plasmodium falciparum NF54 assessed as reduction in parasitemia incubated up to 72 hrs by [3H]hypoxanthine incorporation assay; type: toxicity, cell-based; conditions: hamster, read-out: Selectivity Index
Method in brief: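 Selectivity index is IC₅₀(CHO)/IC₅₀(NF54). […] IC₅₀ came from nonlinear dose-response fitting. Parasite IC₅₀ came from the [³H]-hypoxanthine assay.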

[9] = test system: CHO; test: Cytotoxicity against CHO cells assessed as inhibition of cell viability by MTT assay; type: cell-based; conditions: Cricetulus griseus
[10] = test system: Plasmodium falciparum; test: Antiplasmodial activity against […] Plasmodium falciparum NF54 early gametocytes transfected with GFP-Luc […] incubated for 48 hrs by microscopy based luciferase reporter gene assay relative to control; type: functional, organism-based; conditions: NF54, 48 h
Method in brief: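 Transgenic NF54-Pfs16-GFP-Luc gametocytes, read by luciferase reporter. Early assays were set up on day 5 (50% stage II/50% stage III) and late assays on day 10 (40% stage IV/60% stage V). Luciferin was added to lysates at room temperature and bioluminescence read. Methylene blue (5 μM) was the reference. Single-point screens at 1 and 5 μM used n=1 in technical triplicate. IC₅₀ came from a normalized nonlinear fit, n≥3 in triplicate.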

[11] = Metabolic stability in human liver microsomes assessed as compound remaining at 1 uM incubated for 30 mins by LC-MS/MS analysis; type: ADME, Microsome; conditions: read-out: Stabilty
Method in brief: (§3)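 Single-point design: 1 μM compound with 0.4 mg/mL liver microsomes in 0.1 M phosphate buffer pH 7.4 for 30 min. Quenched with ice-cold acetonitrile containing carbamazepine internal standard, centrifuged, analyzed by LC−MS/MS. Percent remaining from internal-standard-corrected peak areas at 30 min versus 0 min. Propranolol, midazolam and MMV390048 as controls.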

[12] = Metabolic stability in rat liver microsomes assessed as compound remaining at 1 uM incubated for 30 mins by LC-MS/MS analysis; type: ADME, Microsome; conditions: read-out: Stabilty; method in brief: as §3
[13] = Kinetic solubility of the compound in pH 6.5 incubated for 24 hrs by HPLC-DAD analysis; type: physicochemical; conditions: buffer, read-out: Kinetic_solubility
Method in brief: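 Miniaturized shake-flask method. 10 mM DMSO stock dried down, phosphate buffer pH 6.5 added, shaken 24 h at 25 °C. Centrifuged 3500g for 15 min; supernatant analyzed by HPLC-DAD against 10−220 μM DMSO calibration curve. Reserpine, hydrocortisone and MMV390048 as controls.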

[14] = Metabolic stability in mouse liver microsomes assessed as compound remaining at 1 uM incubated for 30 mins by LC-MS/MS analysis; type: ADME, Microsome; conditions: read-out: Stabilty; method in brief: as §3

| SMILES | Ratio IC50 [1] | pIC50 [2] | inhibition at 5 µM [3] [%] | pIC50 [4] | inhibition at 1 µM [5] [%] | inhibition at 5 µM [6] [%] | inhibition at 1 µM [7] [%] | selectivity ratio at 72 h [8] | pIC50 [9] | pIC50 [10] | remaining at 0.5 h, 1 µM [11] [%] | remaining at 0.5 h, 1 µM [12] [%] | solubility kinetic at 24 h [13] [µM] | remaining at 0.5 h, 1 µM [14] [%] |
| --- | --- | --- | --- | --- | --- | --- | --- | --- | --- | --- | --- | --- | --- | --- |
| CCN(CC)Cc1cccc(Nc2nc3ccccc3n2Cc2ccc(F)cc2)c1O | 0.5 | 6.44 | 58 | 6.74 | 65 | 91 | 36 | > 136 | < 4.30 | 5.65 | – | – | – | – |
| CCN(CC)Cc1c(Cl)ccc(Nc2nc3ccccc3n2Cc2ccc(C(F)(F)F)cc2)c1O | 0.21 | 5.74 | 1 | 6.42 | 7 | 59 | 5 | > 27 | < 4.30 | 5.51 | – | – | – | – |
| CCN(CC)Cc1cccc(Nc2nc3ccccc3n2Cc2ccc(C(F)(F)F)cc2)c1O | 0.3 | 6.36 | 56 | 6.89 | 71 | 93 | 35 | > 113 | < 4.30 | 5.84 | – | – | – | – |
| CC(C)(C)NCc1cc(C(C)(C)C)cc(Nc2nc3cc(F)c(F)cc3[nH]2)c1O | 1.87 | 6.82 | 0 | 6.55 | 0 | 0 | 0 | 228 | 4.47 | – | – | – | – | – |
| CC(C)(C)NCc1cc(Cl)cc(Nc2nc3ccccc3n2Cc2ccc(C(F)(F)F)cc2)c1O | 0.21 | 6.55 | 0 | 7.22 | 44 | 92 | 0 | 130 | 4.44 | 6.23 | 81 | 9 | < 5 | 36 |
| CCN(CC)Cc1cc(C)cc(Nc2nc3ccccc3n2Cc2ccc(C#N)cc2)c1O | 0.71 | 6.19 | 52 | 6.34 | 39 | 98 | 15 | 21.8 | 4.85 | – | – | – | – | – |
| CC(C)(C)NCc1cc(Cl)cc(Nc2nc3cc(F)c(F)cc3[nH]2)c1O | 2.4 | 6.59 | 0 | 6.28 | 0 | 16 | 0 | 153 | 4.40 | – | – | – | – | – |
| Cc1cc(CNC(C)(C)C)c(O)c(Nc2nc3cc(F)c(F)cc3[nH]2)c1 | 3.19 | 6.59 | 0 | 6.08 | 0 | 31 | 0 | 64 | 4.78 | – | – | – | – | – |
| Cc1cc(CNC(C)(C)C)c(O)c(Nc2nc3cc(F)c(F)cc3n2Cc2ccc(C(F)(F)F)cc2)c1 | 0.6 | 6.60 | 73 | 6.82 | 60 | 96 | 0 | 40.2 | 5.00 | 6.28 | 90 | 89 | < 5 | > 99 |
| CCN(CC)Cc1cc(C)cc(Nc2nc3ccccc3n2Cc2ccc(C(F)(F)F)cc2)c1O | 0.32 | 6.72 | 62 | 7.22 | 91 | 97 | 41 | 154 | 4.53 | 6.96 | 36 | < 7 | < 5 | < 7 |
| CCN(CC)Cc1cc(C)cc(Nc2nc3ccccc3n2Cc2ccc(F)cc2)c1O | 0.38 | 6.26 | 58 | 6.68 | 81 | 97 | 41 | 34 | 4.73 | 6.06 | – | – | – | – |
| CCN(CC)Cc1cc(Nc2nc3ccccc3n2Cc2ccc(C(F)(F)F)cc2)ccc1O | 4.33 | 6.41 | 45 | 5.77 | 34 | 48 | 31 | 44.9 | 4.76 | – | – | – | – | – |
| CCN(CC)Cc1ccc(C)c(Nc2nc3ccccc3n2Cc2ccc(F)cc2)c1O | 0.58 | 5.64 | 39 | 5.88 | 14 | 24 | 0 | > 22 | < 4.30 | – | – | – | – | – |
| CCN(CC)Cc1cc(Nc2nc3ccccc3n2Cc2ccc(F)cc2)ccc1O | 2.87 | 6.17 | 39 | 5.71 | 33 | 59 | 11 | 17.6 | 4.92 | – | – | – | – | – |
